Assay results reported in ChEMBL document CHEMBL1123304 (J Med Chem, 1986).

Experiments:
Mus musculus [1] = species: Mus musculus; assay: Compound was evaluated for the inhibitory activity against Tetrabenazine ptosis in mice; format: functional
How it was run: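 CFLP male mice, 18–22 g, 10/group. Tetrabenazine 35 mg/kg ip at −20 min. Ptosis rated by an observer blind to treatment. Compounds given sc 15 or 30 min beforehand. Controls received the vehicle. ED50 with range.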

[2] = Lethal effect was determined in mice; format: ADME, organism-based; conditions: mouse, in vivo
How it was run: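 Male CFLP (Swiss) mice, 18–22 g, dosed sc. Vehicle was physiological saline, with Tween-80 added for some compounds in this determination; controls received the solvent. LD50 in mg/kg determined.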

[3] = target: Sodium-dependent dopamine transporter (Mus musculus) (UniProt Q61327); assay: Compound was evaluated for the inhibitory activity against Haloperidol catalepsy in mice; format: functional
How it was run: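 Male CFLP (Swiss) mice, 18–22 g, 10/group. Haloperidol 5 mg/kg ip, 60 min. Catalepsy tested on a vertical grid. Compounds given sc 15 or 30 min before testing, in saline or the listed vehicles. Controls received the vehicle. ED50 with range.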

Mus musculus [4] = species: Mus musculus; assay: Amphetamine induced motility in mice; format: functional
Mus musculus [5] = species: Mus musculus; assay: Compound was evaluated for the inhibitory activity against tetrabenazine catalepsy in mice; format: functional
How it was run: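 Male CFLP (Swiss) mice, 18–22 g, 10/group. Tetrabenazine 25 mg/kg ip, 30 min before testing. Catalepsy scored on a vertical grid. Compounds given sc 15 or 30 min before testing. Controls received the vehicle. ED50 with range.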

Mus musculus [6] = assay: Dose influencing (+/-) the spontaneous motility in mice, administered intraperitoneally (ip); format: functional
How it was run: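 CFLP male mice, 10/group. Spontaneous motility recorded in a circuit-closing apparatus, no amphetamine. Compounds given 15 or 30 min before testing. Vehicle controls. Minimum dose raising (+) or lowering (−) motility, ip.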

[7] = target: Sodium-dependent dopamine transporter (Rattus norvegicus) (UniProt P23977); assay: Inhibitory activity against inducing stereotypy in rats; format: functional
How it was run: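 Male CFY (Sprague-Dawley) rats. Animals showing stereotypy were placed in an activity meter. Doses giving 5 times control motility were determined. Minimum effective dose, sc.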

Mus musculus [8] = species: Mus musculus; assay: Inhibitory activity against reserpine hypothermia in mice.; format: functional
How it was run: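 Mice (male CFLP, 18–22 g, 10/group) given reserpine 1 mg/kg ip 3 h before testing. Rectal temperature read with a thermistor probe. Compounds given sc 15 or 30 min before testing. Minimum effective dose.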

Felis catus [9] = species: Felis catus; assay: Compound was tested for potentiating the dopamine-induced hypotension in cats.; format: functional
Mus musculus [10] = assay: Inhibitory activity against tetrabenazine catalepsy in mice (sc); format: functional
Mus musculus [11] = assay: Inhibition of tetrabenazine ptosis in mice (sc).; format: functional
Mus musculus [12] = assay: Compound was evaluated for the dose influencing (+/-) the amphetamine induced motility in mice, administered intraperitoneally (ip); format: functional
Felis catus [13] = species: Felis catus; assay: Compound was tested for potentiating the dopamine-induced hypotension in cats; format: functional

Chain of Sodium-dependent dopamine transporter (Mus musculus) (Q61327 whole entry): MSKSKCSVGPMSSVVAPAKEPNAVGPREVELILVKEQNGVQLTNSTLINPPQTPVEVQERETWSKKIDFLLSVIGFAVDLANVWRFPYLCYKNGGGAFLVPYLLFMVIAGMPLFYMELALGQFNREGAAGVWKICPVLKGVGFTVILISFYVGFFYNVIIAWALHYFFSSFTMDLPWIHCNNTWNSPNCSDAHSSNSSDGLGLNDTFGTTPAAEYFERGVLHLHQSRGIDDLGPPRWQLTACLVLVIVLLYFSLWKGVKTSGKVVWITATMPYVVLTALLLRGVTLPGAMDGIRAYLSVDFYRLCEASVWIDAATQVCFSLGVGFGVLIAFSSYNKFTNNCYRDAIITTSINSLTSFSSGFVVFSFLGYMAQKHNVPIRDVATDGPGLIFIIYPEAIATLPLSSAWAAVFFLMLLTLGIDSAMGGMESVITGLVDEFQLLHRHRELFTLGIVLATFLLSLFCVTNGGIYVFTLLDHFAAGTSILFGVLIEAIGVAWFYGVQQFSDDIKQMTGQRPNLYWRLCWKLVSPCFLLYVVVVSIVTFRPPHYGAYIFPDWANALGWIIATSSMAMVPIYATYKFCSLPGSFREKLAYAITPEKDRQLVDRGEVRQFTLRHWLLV
Chain of Sodium-dependent dopamine transporter (Rattus norvegicus) (P23977 whole entry): as the sequence (Q61327 whole entry) above, with P21S, V57A, S194A, R600H, V619L counted along it

SMILES	ED50 (Mus musculus [1]) [mg/kg]	LD50 [2] [mg/kg]	ED50 [3] [mg/kg]	EDmin (Mus musculus [4]) [mg/kg]	ED50 (Mus musculus [5]) [mg/kg]	EDmin (Mus musculus [6]) [mg/kg]	EDmin [7] [mg/kg]	EDmin (Mus musculus [8]) [mg/kg]	EDmin (Felis catus [9]) [mg/kg]	ED50 (Mus musculus [10]) [mg/kg]	ED50 (Mus musculus [11]) [mg/kg]	EDmin (Mus musculus [12]) [mg/kg]	EDmin (Felis catus [13]) [mg/kg]
CN1Cc2c(NC(=O)CCCl)cccc2C(c2ccccc2)C1 (stereo unspecified)	8.8	89	19	>15	> 30	>30	20.5	>30	1	–	–	–	–
CN1Cc2c(N)cccc2C(c2ccc(F)cc2)C1 (stereo unspecified)	–	222	–	10	–	5	–	2	0.2	~3.6	0.25	–	–
CC(C)c1ccc(C2CN(C)Cc3c(N)cccc32)cc1 (stereo unspecified)	–	1100	–	80	–	80	–	50	2	> 80	68	–	–
CCCNC(=O)Nc1cccc2c1CN(C)CC2c1ccccc1 (stereo unspecified)	–	455	–	80	–	>80	> 83	>60	10	> 80	> 80	–	–
CCCCOC(=O)Nc1cccc2c1CN(C)CC2c1ccccc1 (stereo unspecified)	–	180	–	>5	–	5	20.5	20	2	4	2.6	–	–
CCCCNCC(=O)Nc1cccc2c1CN(C)CC2c1ccccc1 (stereo unspecified)	–	240	–	>30	–	15	32.8	>40	2	32	–	–	–
Cc1ccc(C2CN(C)Cc3c(N)cccc32)cc1 (stereo unspecified)	–	800	–	–	–	15	–	2	0.2	1.6	~1.2	10	–
CCNCC(=O)Nc1cccc2c1CN(C)CC2c1ccc(Cl)cc1 (stereo unspecified)	–	325	–	>20	–	20	32.8	5	0.5	24	6.4	–	–
CN1Cc2c(N)cccc2C(c2ccc(Cl)cc2)C1 (stereo unspecified)	–	240	–	5	–	10	–	2	–	1.6	1.1	–	–
CCCCNC(=O)Nc1cccc2c1CN(C)CC2c1ccc(Cl)cc1 (stereo unspecified)	–	> 1000	–	>30	–	15	134	>100	3	44	15	–	–
CN1Cc2c(NC(=O)OCc3ccccc3)cccc2C(c2ccccc2)C1 (stereo unspecified)	–	> 1000	–	100	–	100	12	20	>5	~15	16	–	–
CC(C)NCCC(=O)Nc1cccc2c1CN(C)CC2c1ccccc1 (stereo unspecified)	–	900	–	160	–	160	> 83	200	2	150	~125	–	–
CCNCCC(=O)Nc1cccc2c1CN(C)CC2c1ccccc1 (stereo unspecified)	–	720	–	>160	–	160	134	200	4	> 200	> 160	–	–
CCCCNC(=O)Nc1cccc2c1CN(C)CC2c1ccccc1 (stereo unspecified)	–	430	–	80	–	80	> 83	>40	2	~40	23	–	–
CCCCNCCC(=O)Nc1cccc2c1CN(C)CC2c1ccccc1 (stereo unspecified)	–	292	–	>80	–	>80	> 83	>40	>5	~46	74	–	–
CCCCNCC(=O)Nc1cccc2c1CN(C)CC2c1ccc(C)cc1 (stereo unspecified)	–	320	–	>10	–	5	52.4	10	1	34	~2.5	–	–

SMILES	ED50 (Mus musculus [1]) [mg/kg]	LD50 [2] [mg/kg]	ED50 [3] [mg/kg]	EDmin (Mus musculus [4]) [mg/kg]	ED50 (Mus musculus [5]) [mg/kg]	EDmin (Mus musculus [6]) [mg/kg]	EDmin [7] [mg/kg]	EDmin (Mus musculus [8]) [mg/kg]	EDmin (Felis catus [9]) [mg/kg]	ED50 (Mus musculus [10]) [mg/kg]	ED50 (Mus musculus [11]) [mg/kg]	EDmin (Mus musculus [12]) [mg/kg]	EDmin (Felis catus [13]) [mg/kg]
CN1Cc2c(NC(=O)CN3CCOCC3)cccc2C(c2ccccc2)C1 (stereo unspecified)	–	295	–	60	–	60	83	20	3	39	–	–	–
CCOC(=O)Nc1cccc2c1CN(C)CC2c1ccccc1 (stereo unspecified)	–	71	–	4	–	>8	> 12.8	2	–	3.2	~4	–	–
CCCCNCC(=O)Nc1cccc2c1CN(C)CC2c1ccc(Cl)cc1 (stereo unspecified)	–	320	–	>20	–	>20	32.8	5	0.5	13.5	3.9	–	–
CCNC(=O)Nc1cccc2c1CN(C)CC2c1ccccc1 (stereo unspecified)	–	290	–	40	–	80	> 83	40	6	80	54	–	–
CCCCNC(=O)Nc1cccc2c1CN(C)CC2c1ccc(C)cc1 (stereo unspecified)	–	> 1200	–	20	–	20	83	20	>5	40	~15	–	–
CCNCC(=O)Nc1cccc2c1CN(C)CC2c1ccccc1 (stereo unspecified)	–	320	–	>30	–	>60	52.4	60	2	47	–	–	–
CN1Cc2c(NC(=O)CN3CCCC3)cccc2C(c2ccccc2)C1 (stereo unspecified)	–	380	–	>120	–	120	52.4	50	3	39	~25	–	–
CN1Cc2c(N)cccc2C(c2ccccc2)C1 (stereo unspecified) [NOMIFENSINE]	–	336	–	>5	–	10	–	–	–	–	–	–	0.5
CCOC(=O)Nc1cccc2c1CN(C)CC2c1ccc(F)cc1 (stereo unspecified)	–	255	–	5	–	20	8	10	2	3.5	3.3	–	–
CN1Cc2c(NC(=O)CCl)cccc2C(c2ccccc2)C1 (stereo unspecified)	3	94	10	10	10	20	8	>30	1	–	–	–	–
CC(C)NCC(=O)Nc1cccc2c1CN(C)CC2c1ccccc1 (stereo unspecified)	–	300	–	>30	–	30	> 52.4	20	1	14	–	–	–
CN1Cc2c(NC(=O)CN3CCCCC3)cccc2C(c2ccccc2)C1 (stereo unspecified)	–	520	–	>60	–	>100	> 83	20	3.5	~65	–	–	–
CCOC(=O)Nc1cccc2c1CN(C)CC2c1ccc(Cl)cc1 (stereo unspecified)	–	830	–	20	–	3	5.2	10	0.5	4.8	0.6	–	–
CCNCC(=O)Nc1cccc2c1CN(C)CC2c1ccc(C)cc1 (stereo unspecified)	–	320	–	>10	–	10	> 83	20	1.5	~45	5.6	–	–
CN1Cc2c(NC(=O)OCCCl)cccc2C(c2ccccc2)C1 (stereo unspecified)	2.5	160	11	5	9	>20	> 20.5	20	2	–	–	–	–
